Experimental data as given in ChEMBL document CHEMBL3085771, “Azetidinone-retinoid hybrids: synthesis and differentiative effects” (Eur J Med Chem, 2013).
Calls of active or inactive are those of the source. The rule behind the calls is not given here.

Assays:
[1] = system: SH-SY5Y; test: Induction of cell differentiation in human SH-SY5Y cells assessed as neural-like differentiation at 10 uM after 6 days using beta3-tubulin and NF200 staining by microscopic analysis; type: functional, cell-based
Outline: (§1)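 SH-SY5Y grown on BME-coated glass coverslips at 1×10⁴ cells/cm², treated from 24 h for 6 days, medium changed every 48 h. Controls were untreated cells and RA 10 microM. Cells fixed in 4% PFA, immunostained overnight at 4 °C for βIII-tubulin and NF200, and counterstained with Hoechst. Imaged at 20×; immunoreactive area normalized to cell number, mean ± SD.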

[2] = system: SH-SY5Y; test: Cytotoxicity against human SH-SY5Y cells at 10 uM after 48 hrs by MTT assay; type: functional, cell-based
[3] = system: SH-SY5Y; test: Cytotoxicity against human SH-SY5Y cells assessed as doubling time at 10 uM after 24 to 96 hrs by trypan blue exclusion assay (reference value: 34.9 hrs); type: functional, cell-based
[4] = system: SH-SY5Y; test: Cytotoxicity against human SH-SY5Y cells at 10 uM after 72 to 96 hrs by MTT assay; type: functional, cell-based
[5] = Cytotoxicity against human SH-SY5Y cells after 24 hrs by MTT assay
[6] = Cytotoxicity against human SH-SY5Y cells assessed as doubling time at 10 uM after 24 to 72 hrs by trypan blue exclusion assay (reference value: 34.9 hrs); type: functional
[7] = system: SH-SY5Y; test: Cytotoxicity against human SH-SY5Y cells assessed as doubling time at 7.5 uM after 24 to 96 hrs by trypan blue exclusion assay (reference value: 34.9 hrs); type: functional, cell-based
[8] = system: SH-SY5Y; test: Cytotoxicity against human SH-SY5Y cells at 7.5 uM after 72 to 96 hrs by MTT assay; type: functional, cell-based
[9] = system: SH-SY5Y; test: Induction of cell differentiation in human SH-SY5Y cells assessed as neural-like differentiation at 7.5 uM after 6 days using beta3-tubulin and NF200 staining by microscopic analysis; type: functional, cell-based; outline: as §1
[10] = Cytotoxicity against human SH-SY5Y cells assessed as doubling time at 7.5 uM after 24 to 72 hrs by trypan blue exclusion assay (reference value: 34.9 hrs); type: functional

| Compound | Activity [1] | Activity [2] | Activity [3] | Activity [4] | IC50 [5] [µM] | Time [6] [h] | Activity [7] | Activity [8] | Activity [9] | Time [10] [h] |
| --- | --- | --- | --- | --- | --- | --- | --- | --- | --- | --- |
| CC1=C(/C=C/C(C)=C\CNC(=O)/C=C2/CC(=O)N2)C(C)(C)CCC1 | Active | Active | inactive | Active | 35 | 51.25 |  |  |  |  |
| CC1=C(/C=C/C(C)=C/CNC(=O)/C=C2/CC(=O)N2)C(C)(C)CCC1 | Active | Active | inactive | Active | 38 | 39.78 |  |  |  |  |
| CC1=C(/C=C/C(C)=C/C=C/C(C)=C/C(=O)O)C(C)(C)CCC1 | Active |  |  |  |  |  |  |  |  |  |
| CSN1C(=O)CC1CC/C=C/C(=O)Nc1ccccc1 (stereo not drawn) |  |  |  |  | 10 |  | inactive | Active | inactive | 39 |
